Values after ≈ are worked out from the molar mass of the structure shown.
The compounds below were run on Staphylococcus aureus (assay: Antibacterial activity against Staphylococcus aureus ATCC 6538 after 24 hrs by micro dilution method). Details: ATCC 6538, 24 h.
Assay type: functional
Method in brief: (§1)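 Microdilution MIC in 96-well plates. Bacterial suspensions adjusted in sterile saline to 1.0 × 10^5 CFU/ml, giving 1.0 × 10^4 cfu per well in LB broth. Compounds tested at up to 1 mg/ml. Plates incubated 24 h. MIC taken as the lowest concentration with no visible growth under a binocular microscope. OD at 655 nm was also read against a blank and the positive control. Streptomycin and ampicillin were the positive controls.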
For `COc1cc(Cc2n[nH]c(=S)n2C)c(S(=O)(=O)N(C)C)cc1OC`, the MIC was 270 µM (≈ 101 µg/mL).

What follows are compounds tested on Enterobacter cloacae (assay: Antibacterial activity against Enterobacter cloacae human isolate after 24 hrs by micro dilution method). Details: not given.
Assay type: functional
Method in brief: as §1
Compound `COc1cc(Cc2n[nH]c(=S)n2C)c(S(=O)(=O)N(C)C)cc1OC` has an MIC of 270 µM (≈ 101 µg/mL).

Each compound was assayed on Aspergillus niger (assay: Antifungal activity against Aspergillus niger ATCC 6275 after 72 hrs by serial dilution method). Details: ATCC 6275, 72 h.
Assay type: functional
Method in brief: (§2)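 Modified microdilution MIC. Spores were washed from malt agar cultures with sterile 0.85% saline containing 0.1% Tween 80 and adjusted to about 1.0 × 10^5 per 100 µl well in malt broth. Compounds were dissolved in DMSO (1 mg/ml). Plates incubated 72 h at 28 °C. MIC is the lowest concentration with no visible growth under a binocular microscope. Bifonazole and ketoconazole were the references.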
`COc1cc(Cc2n[nH]c(=S)n2C)c(S(=O)(=O)N(C)C)cc1OC` was tested, and the MIC was 70 µM (≈ 26.1 µg/mL).

What follows are compounds tested on Aspergillus versicolor (assay: Antifungal activity against Aspergillus versicolor ATCC 11730 after 72 hrs by serial dilution method). Details: ATCC 11730, 72 h.
Assay type: functional
Method in brief: as §2
Compound `COc1cc(Cc2n[nH]c(=S)n2C)c(S(=O)(=O)N(C)C)cc1OC` has an MIC of 140 µM (≈ 52.1 µg/mL).

These compounds were tested on Escherichia coli (assay: Antibacterial activity against Escherichia coli ATCC 35210 treated for 24 hrs followed by sub-cultivated for 72 hrs by micro dilution method). Details: not given.
Assay type: functional
Method in brief: (§3)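 2 µl from each well was serially subcultured into 100 µl fresh broth per well and incubated a further 72 h. MBC is the lowest concentration with no visible growth, taken as 99.5% killing of the original inoculum. Streptomycin and ampicillin were the positive controls.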
`COc1cc(Cc2n[nH]c(=S)n2C)c(S(=O)(=O)N(C)C)cc1OC` gave an MBC of 540 µM (≈ 201 µg/mL).

What follows are compounds tested on Trichoderma viride (assay: Antifungal activity against Trichoderma viride IAM 5061 treated for 72 hrs followed by sub-cultivated for 5 days by serial dilution method). Details: not given.
Assay type: functional
Method in brief: (§4)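 MFC obtained after the 72 h, 28 °C malt-broth microdilution (spore inoculum about 1.0 × 10^5 per well, compounds from 1 mg/ml DMSO). 2 µl was serially subcultured into 100 µl broth per well and incubated a further 5 days at 28 °C. MFC is the lowest concentration with no visible growth, taken as 99.5% killing of the original inoculum.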
Compound `COc1cc(Cc2n[nH]c(=S)n2C)c(S(=O)(=O)N(C)C)cc1OC` has an MFC of 140 µM (≈ 52.1 µg/mL).

What follows are compounds tested on Micrococcus flavus (assay: Antibacterial activity against Micrococcus flavus ATCC 10240 treated for 24 hrs followed by sub-cultivated for 72 hrs by micro dilution method). Details: not given.
Assay type: functional
Method in brief: as §3
`COc1cc(Cc2n[nH]c(=S)n2C)c(S(=O)(=O)N(C)C)cc1OC` gave an MBC of 540 µM (≈ 201 µg/mL).

Each compound was assayed on Salmonella typhimurium (assay: Antibacterial activity against Salmonella Typhimurium ATCC 13311 after 24 hrs by micro dilution method). Details: Salmonella enterica, ATCC 13311, 24 h.
Assay type: functional, Salmonella enterica subsp. enterica serovar Typhimurium
Method in brief: as §1
`COc1cc(Cc2n[nH]c(=S)n2C)c(S(=O)(=O)N(C)C)cc1OC` gave an MIC of 270 µM (≈ 101 µg/mL).

What follows are compounds tested on Aspergillus fumigatus (assay: Antifungal activity against Aspergillus fumigatus human isolate treated for 72 hrs followed by sub-cultivated for 5 days by serial dilution method). Details: not given.
Assay type: functional
Method in brief: as §4
With `COc1cc(Cc2n[nH]c(=S)n2C)c(S(=O)(=O)N(C)C)cc1OC` the MFC was 270 µM (≈ 101 µg/mL).

The compounds below were run on Aspergillus versicolor (assay: Antifungal activity against Aspergillus versicolor ATCC 11730 treated for 72 hrs followed by sub-cultivated for 5 days by serial dilution method). Details: not given.
Assay type: functional
Method in brief: as §4
`COc1cc(Cc2n[nH]c(=S)n2C)c(S(=O)(=O)N(C)C)cc1OC` showed an MFC of 270 µM (≈ 101 µg/mL).

Each compound was assayed on Pseudomonas aeruginosa (assay: Antibacterial activity against Pseudomonas aeruginosa ATCC 27853 after 24 hrs by micro dilution method). Details: ATCC 27853, 24 h.
Assay type: functional
Method in brief: as §1
For `COc1cc(Cc2n[nH]c(=S)n2C)c(S(=O)(=O)N(C)C)cc1OC`, the MIC was 540 µM (≈ 201 µg/mL).

What follows are compounds tested on Micrococcus flavus (assay: Antibacterial activity against Micrococcus flavus ATCC 10240 after 24 hrs by micro dilution method). Details: ATCC 10240, 24 h.
Assay type: functional
Method in brief: as §1
`COc1cc(Cc2n[nH]c(=S)n2C)c(S(=O)(=O)N(C)C)cc1OC` gave an MIC of 270 µM (≈ 101 µg/mL).

These compounds were tested on Listeria monocytogenes (assay: Antibacterial activity against Listeria monocytogenes NCTC 7973 treated for 24 hrs followed by sub-cultivated for 72 hrs by micro dilution method). Details: not given.
Assay type: functional
Method in brief: as §3
For `COc1cc(Cc2n[nH]c(=S)n2C)c(S(=O)(=O)N(C)C)cc1OC`, the MBC was 270 µM (≈ 101 µg/mL).

Each compound was assayed on Talaromyces funiculosus (assay: Antifungal activity against Penicillium funiculosum ATCC 36839 after 72 hrs by serial dilution method). Details: ATCC 36839, 72 h.
Assay type: functional
Method in brief: as §2
`COc1cc(Cc2n[nH]c(=S)n2C)c(S(=O)(=O)N(C)C)cc1OC` gave an MIC of 140 µM (≈ 52.1 µg/mL).

The compounds below were run on Listeria monocytogenes (assay: Antibacterial activity against Listeria monocytogenes NCTC 7973 after 24 hrs by micro dilution method). Details: NCTC 7973, 24 h.
Assay type: functional
Method in brief: as §1
In the case of `COc1cc(Cc2n[nH]c(=S)n2C)c(S(=O)(=O)N(C)C)cc1OC`, the MIC is reported as 270 µM (≈ 101 µg/mL).

These compounds were tested on Trichoderma viride (assay: Antifungal activity against Trichoderma viride IAM 5061 after 72 hrs by serial dilution method). Details: IAM 5061, 72 h.
Assay type: functional
Method in brief: as §2
Compound `COc1cc(Cc2n[nH]c(=S)n2C)c(S(=O)(=O)N(C)C)cc1OC` has an MIC of 70 µM (≈ 26.1 µg/mL).

The compounds below were run on Bacillus cereus (assay: Antibacterial activity against Bacillus cereus clinical isolate treated for 24 hrs followed by sub-cultivated for 72 hrs by micro dilution method). Details: not given.
Assay type: functional
Method in brief: as §3
`COc1cc(Cc2n[nH]c(=S)n2C)c(S(=O)(=O)N(C)C)cc1OC` gave an MBC of 540 µM (≈ 201 µg/mL).

What follows are compounds tested on Fulvia fulva (assay: Antifungal activity against Fulvia fulva treated for 72 hrs followed by sub-cultivated for 5 days by serial dilution method). Details: not given.
Assay type: functional
Method in brief: as §4
`COc1cc(Cc2n[nH]c(=S)n2C)c(S(=O)(=O)N(C)C)cc1OC` was tested, and the MFC was 140 µM (≈ 52.1 µg/mL).

Each compound was assayed on Aspergillus flavus (assay: Antifungal activity against Aspergillus flavus ATCC 9643 treated for 72 hrs followed by sub-cultivated for 5 days by serial dilution method). Details: not given.
Assay type: functional
Method in brief: as §4
Compound `COc1cc(Cc2n[nH]c(=S)n2C)c(S(=O)(=O)N(C)C)cc1OC` has an MFC of 140 µM (≈ 52.1 µg/mL).

Each compound was assayed on Aspergillus niger (assay: Antifungal activity against Aspergillus niger ATCC 6275 treated for 72 hrs followed by sub-cultivated for 5 days by serial dilution method). Details: not given.
Assay type: functional
Method in brief: as §4
With `COc1cc(Cc2n[nH]c(=S)n2C)c(S(=O)(=O)N(C)C)cc1OC` the MFC was 140 µM (≈ 52.1 µg/mL).

Each compound was assayed on Enterobacter cloacae (assay: Antibacterial activity against Enterobacter cloacae human isolate treated for 24 hrs followed by sub-cultivated for 72 hrs by micro dilution method). Details: not given.
Assay type: functional
Method in brief: as §3
For `COc1cc(Cc2n[nH]c(=S)n2C)c(S(=O)(=O)N(C)C)cc1OC`, the MBC was 270 µM (≈ 101 µg/mL).

The compounds below were run on Penicillium ochrochloron (assay: Antifungal activity against Penicillium ochrochloron ATCC 9112 after 72 hrs by serial dilution method). Details: ATCC 9112, 72 h.
Assay type: functional
Method in brief: as §2
`COc1cc(Cc2n[nH]c(=S)n2C)c(S(=O)(=O)N(C)C)cc1OC` was tested, and the MIC was 140 µM (≈ 52.1 µg/mL).

What follows are compounds tested on Aspergillus fumigatus (assay: Antifungal activity against Aspergillus fumigatus human isolate after 72 hrs by serial dilution method). Details: not given.
Assay type: functional
Method in brief: as §2
Work on `COc1cc(Cc2n[nH]c(=S)n2C)c(S(=O)(=O)N(C)C)cc1OC` yielded an MIC of 140 µM (≈ 52.1 µg/mL).

These compounds were tested on Salmonella typhimurium (assay: Antibacterial activity against Salmonella Typhimurium ATCC 13311 treated for 24 hrs followed by sub-cultivated for 72 hrs by micro dilution method). Details: Salmonella enterica.
Assay type: functional, Salmonella enterica subsp. enterica serovar Typhimurium
Method in brief: as §3
Work on `COc1cc(Cc2n[nH]c(=S)n2C)c(S(=O)(=O)N(C)C)cc1OC` yielded an MBC of 270 µM (≈ 101 µg/mL).

The compounds below were run on Penicillium ochrochloron (assay: Antifungal activity against Penicillium ochrochloron ATCC 9112 treated for 72 hrs followed by sub-cultivated for 5 days by serial dilution method). Details: not given.
Assay type: functional
Method in brief: as §4
`COc1cc(Cc2n[nH]c(=S)n2C)c(S(=O)(=O)N(C)C)cc1OC` showed an MFC of 270 µM (≈ 101 µg/mL).

The compounds below were run on Fulvia fulva (assay: Antifungal activity against Fulvia fulva after 72 hrs by serial dilution method). Details: not given.
Assay type: functional
Method in brief: as §2
`COc1cc(Cc2n[nH]c(=S)n2C)c(S(=O)(=O)N(C)C)cc1OC` gave an MIC of 70 µM (≈ 26.1 µg/mL).

These compounds were tested on Talaromyces funiculosus (assay: Antifungal activity against Penicillium funiculosum ATCC 36839 treated for 72 hrs followed by sub-cultivated for 5 days by serial dilution method). Details: not given.
Assay type: functional
Method in brief: as §4
`COc1cc(Cc2n[nH]c(=S)n2C)c(S(=O)(=O)N(C)C)cc1OC` gave an MFC of 270 µM (≈ 101 µg/mL).

Each compound was assayed on Staphylococcus aureus (assay: Antibacterial activity against Staphylococcus aureus ATCC 6538 treated for 24 hrs followed by sub-cultivated for 72 hrs by micro dilution method). Details: not given.
Assay type: functional
Method in brief: as §3
`COc1cc(Cc2n[nH]c(=S)n2C)c(S(=O)(=O)N(C)C)cc1OC` was tested, and the MBC was 540 µM (≈ 201 µg/mL).

The compounds below were run on Bacillus cereus (assay: Antibacterial activity against Bacillus cereus clinical isolate after 24 hrs by micro dilution method). Details: not given.
Assay type: functional
Method in brief: as §1
Work on `COc1cc(Cc2n[nH]c(=S)n2C)c(S(=O)(=O)N(C)C)cc1OC` yielded an MIC of 270 µM (≈ 101 µg/mL).

The compounds below were run on Pseudomonas aeruginosa (assay: Antibacterial activity against Pseudomonas aeruginosa ATCC 27853 treated for 24 hrs followed by sub-cultivated for 72 hrs by micro dilution method). Details: not given.
Assay type: functional
Method in brief: as §3
With `COc1cc(Cc2n[nH]c(=S)n2C)c(S(=O)(=O)N(C)C)cc1OC` the MBC was 540 µM (≈ 201 µg/mL).

The compounds below were run on Escherichia coli (assay: Antibacterial activity against Escherichia coli ATCC 35210 after 24 hrs by micro dilution method). Details: ATCC 35210, 24 h.
Assay type: functional
Method in brief: as §1
For `COc1cc(Cc2n[nH]c(=S)n2C)c(S(=O)(=O)N(C)C)cc1OC`, the MIC was 540 µM (≈ 201 µg/mL).

The compounds below were run on Aspergillus flavus (assay: Antifungal activity against Aspergillus flavus ATCC 9643 after 72 hrs by serial dilution method). Details: ATCC 9643, 72 h.
Assay type: functional
Method in brief: as §2
`COc1cc(Cc2n[nH]c(=S)n2C)c(S(=O)(=O)N(C)C)cc1OC` was tested, and the MIC was 70 µM (≈ 26.1 µg/mL).

Source: ChEMBL document CHEMBL1944580, “Synthesis of novel sulfonamide-1,2,4-triazoles, 1,3,4-thiadiazoles and 1,3,4-oxadiazoles, as potential antibacterial and antifungal agents. Biological evaluation and conformational analysis studies” (2012)
